Measurements from ChEMBL document CHEMBL1949557, “Discovery of INCB3284, a Potent, Selective, and Orally Bioavailable hCCR2 Antagonist” (ACS Med Chem Lett, 2011).
Active and inactive are the calls of the source. The rule behind the calls is not given here.

How the values were obtained:
[1] = molecular target: T1, C-C chemokine receptor type 2 (Homo sapiens, UniProt P41597); assay: Displacement of [125I]MCP1 from CCR2 in human PBMC after 30 mins by gamma counter
Mus musculus = assay: Dose normalized AUC in mouse at 10 mg/kg, po; assay type: ADME, organism-based; parameters: dose 10 mg/kg, route oral; settings: in vivo
How it was run: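 Mouse oral PK screen by cassette dosing at 10 mg/kg, three animals per cassette. AUC is dose-normalized.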

[2] = molecular target: T1, C-C chemokine receptor type 2; assay: Inhibition of human CCR2-mediated Erk phosphorylation
[3] = molecular target: T1, C-C chemokine receptor type 2; assay: Inhibition of human CCR2-mediated intracellular calcium mobilization by cell based assay; assay type: functional
[4] = molecular target: T2, C-C chemokine receptor type 1 (Homo sapiens) (UniProt P32246); assay: Inhibition of CCR1 at 1 uM
T2 sequence (whole entry): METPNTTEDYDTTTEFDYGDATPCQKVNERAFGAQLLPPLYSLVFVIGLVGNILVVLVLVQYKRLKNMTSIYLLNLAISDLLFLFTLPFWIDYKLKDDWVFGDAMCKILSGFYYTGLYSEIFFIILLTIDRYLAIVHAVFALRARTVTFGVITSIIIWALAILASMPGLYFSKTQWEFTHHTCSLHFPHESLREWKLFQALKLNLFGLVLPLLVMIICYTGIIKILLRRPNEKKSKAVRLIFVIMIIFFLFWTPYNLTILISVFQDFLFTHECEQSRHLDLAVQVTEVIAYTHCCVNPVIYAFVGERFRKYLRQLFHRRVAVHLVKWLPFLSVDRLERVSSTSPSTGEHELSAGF
How it was run: (§1)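 Cerep selectivity panel of over 50 ion channels, transporters, chemokine receptors and other GPCRs. Single test concentration of 1 μM, scored for significant inhibition.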

[5] = molecular target: C-C chemokine receptor type 5 (Homo sapiens) (UniProt P51681); assay: Inhibition of CCR5 at 1 uM; how it was run: as §1
C-C chemokine receptor type 5 (Homo sapiens), sequence (P51681 whole entry, looked up): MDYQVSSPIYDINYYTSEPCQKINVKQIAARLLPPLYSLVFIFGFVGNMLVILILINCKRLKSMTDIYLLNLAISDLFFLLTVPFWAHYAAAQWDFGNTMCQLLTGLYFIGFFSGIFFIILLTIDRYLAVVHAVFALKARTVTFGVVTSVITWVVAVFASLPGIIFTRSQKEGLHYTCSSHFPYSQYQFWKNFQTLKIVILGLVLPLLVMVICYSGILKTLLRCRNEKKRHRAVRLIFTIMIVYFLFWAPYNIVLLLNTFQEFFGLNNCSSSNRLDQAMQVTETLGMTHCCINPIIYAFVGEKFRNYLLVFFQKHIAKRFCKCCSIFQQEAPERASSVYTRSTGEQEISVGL

[6] = molecular target: T3, C-X-C chemokine receptor type 3 (Homo sapiens) (UniProt P49682); assay: Inhibition of CXCR3 at 1 uM; how it was run: as §1
T3 sequence (whole entry): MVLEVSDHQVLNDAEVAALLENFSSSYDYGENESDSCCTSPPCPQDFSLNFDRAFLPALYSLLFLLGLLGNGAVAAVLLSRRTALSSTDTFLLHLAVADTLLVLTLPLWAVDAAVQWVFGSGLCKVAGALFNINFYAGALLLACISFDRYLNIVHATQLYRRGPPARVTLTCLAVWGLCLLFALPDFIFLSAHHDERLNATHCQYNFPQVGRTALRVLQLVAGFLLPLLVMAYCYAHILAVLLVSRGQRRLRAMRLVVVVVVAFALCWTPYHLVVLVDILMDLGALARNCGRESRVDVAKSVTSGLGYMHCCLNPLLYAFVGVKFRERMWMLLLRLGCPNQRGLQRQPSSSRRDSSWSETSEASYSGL

[7] = molecular target: T4, C-X-C chemokine receptor type 5 (Homo sapiens) (UniProt P32302); assay: Inhibition of CXCR5 at 1 uM; how it was run: as §1
T4 sequence (whole entry): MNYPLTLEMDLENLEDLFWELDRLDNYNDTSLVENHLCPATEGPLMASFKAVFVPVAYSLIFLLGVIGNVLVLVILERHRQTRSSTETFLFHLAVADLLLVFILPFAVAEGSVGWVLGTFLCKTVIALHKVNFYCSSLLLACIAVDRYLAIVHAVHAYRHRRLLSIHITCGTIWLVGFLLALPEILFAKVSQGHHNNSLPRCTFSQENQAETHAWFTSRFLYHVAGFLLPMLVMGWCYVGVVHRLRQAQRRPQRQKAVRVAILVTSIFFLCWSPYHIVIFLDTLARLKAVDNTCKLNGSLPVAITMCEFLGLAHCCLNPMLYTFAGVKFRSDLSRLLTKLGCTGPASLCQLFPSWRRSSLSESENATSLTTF

[8] = Fraction unbound in human serum at 1 to 10 uM; assay type: ADME, cell-free
How it was run: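 Serum protein binding measured in human serum at 1 and 10 μM test concentrations. Read-out is the free (unbound) fraction.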

Liver = assay: Metabolic stability in human liver S9 fraction assessed as glutathione adduct formation in presence of glutathione and NADPH; assay type: ADME, subcellular
Cytochrome P450 1A2 = molecular target: T5, Cytochrome P450 1A2 (Homo sapiens, UniProt P05177); assay: Inhibition of CYP1A2; assay type: ADME
T5 sequence (P05177 whole entry): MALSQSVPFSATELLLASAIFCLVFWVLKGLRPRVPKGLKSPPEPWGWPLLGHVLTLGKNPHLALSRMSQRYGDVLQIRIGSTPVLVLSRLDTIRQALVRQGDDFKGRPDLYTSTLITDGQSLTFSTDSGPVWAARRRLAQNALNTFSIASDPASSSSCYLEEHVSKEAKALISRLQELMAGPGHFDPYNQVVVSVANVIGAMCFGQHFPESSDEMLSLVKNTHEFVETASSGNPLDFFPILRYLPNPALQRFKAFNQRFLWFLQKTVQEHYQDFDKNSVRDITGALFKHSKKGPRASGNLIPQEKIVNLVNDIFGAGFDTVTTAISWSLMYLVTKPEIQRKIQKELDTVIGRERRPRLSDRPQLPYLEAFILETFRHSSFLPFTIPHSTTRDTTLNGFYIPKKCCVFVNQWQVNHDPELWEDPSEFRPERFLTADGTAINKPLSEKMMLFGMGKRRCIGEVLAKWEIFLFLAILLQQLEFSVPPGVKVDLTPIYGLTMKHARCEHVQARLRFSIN

Cytochrome P450 2C19 = Cytochrome P450 2C19 (Homo sapiens, UniProt P33261); assay: Inhibition of CYP2C19; assay type: ADME
Cytochrome P450 2C19, sequence (P33261 whole entry): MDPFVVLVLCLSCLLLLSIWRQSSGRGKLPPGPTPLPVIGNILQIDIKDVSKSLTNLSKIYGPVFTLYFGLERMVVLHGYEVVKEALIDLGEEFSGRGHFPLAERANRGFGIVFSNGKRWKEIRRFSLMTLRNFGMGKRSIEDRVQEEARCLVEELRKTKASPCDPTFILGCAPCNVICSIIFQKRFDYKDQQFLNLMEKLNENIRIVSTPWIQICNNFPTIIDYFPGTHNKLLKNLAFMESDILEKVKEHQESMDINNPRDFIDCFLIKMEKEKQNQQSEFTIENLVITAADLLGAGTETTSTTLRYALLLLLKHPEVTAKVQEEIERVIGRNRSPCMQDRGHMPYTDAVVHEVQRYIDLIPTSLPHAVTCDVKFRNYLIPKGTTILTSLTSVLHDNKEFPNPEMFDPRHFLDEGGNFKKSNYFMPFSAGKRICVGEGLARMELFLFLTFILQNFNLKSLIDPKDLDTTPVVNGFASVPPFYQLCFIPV

Cytochrome P450 2D6 = Cytochrome P450 2D6 (Homo sapiens, UniProt P10635); assay: Inhibition of CYP2D6; assay type: ADME
Cytochrome P450 2D6, sequence (P10635 whole entry): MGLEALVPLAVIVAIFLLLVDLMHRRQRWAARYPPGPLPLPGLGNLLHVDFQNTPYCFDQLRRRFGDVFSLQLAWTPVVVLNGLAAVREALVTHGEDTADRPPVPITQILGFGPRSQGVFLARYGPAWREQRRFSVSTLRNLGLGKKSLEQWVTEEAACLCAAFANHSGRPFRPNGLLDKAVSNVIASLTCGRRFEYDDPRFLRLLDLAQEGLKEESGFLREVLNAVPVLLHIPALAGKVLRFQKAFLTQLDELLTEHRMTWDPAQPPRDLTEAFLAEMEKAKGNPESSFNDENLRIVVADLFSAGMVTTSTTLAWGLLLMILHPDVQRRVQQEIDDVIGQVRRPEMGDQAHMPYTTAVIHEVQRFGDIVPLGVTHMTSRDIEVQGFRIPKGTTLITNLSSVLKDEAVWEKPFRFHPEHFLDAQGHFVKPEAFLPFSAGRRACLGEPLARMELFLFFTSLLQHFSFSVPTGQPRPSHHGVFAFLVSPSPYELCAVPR

Rattus norvegicus [9] = assay: Clearance in rat at 5 mg/kg, iv; assay type: ADME, organism-based; parameters: dose 5 mg/kg, route intravenous; settings: in vivo
How it was run: (§2)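 Pharmacokinetics run in rats, dogs, cynomolgus monkeys and chimpanzees, with two animals per species for the iv arm and two per species for the oral arm. Parameters were derived per species and route: CL, Vss and T1/2 from iv dosing; Cmax, Tmax, AUC, T1/2 and F% from oral dosing. Values are reported as mean ± spread.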

[10] = Half life in rat at 5 mg/kg, iv; assay type: ADME, organism-based; parameters: dose 5 mg/kg, route intravenous; settings: in vivo; how it was run: as §2
[11] = Cmax in rat at 10 mg/kg, po; assay type: ADME, organism-based; parameters: dose 10 mg/kg, route oral; settings: in vivo; how it was run: as §2
Rattus norvegicus [12] = assay: AUC in rat at 10 mg/kg, po; assay type: ADME, organism-based, Plasma; parameters: dose 10 mg/kg, route oral; settings: in vivo; how it was run: as §2
[13] = Half life in rat at 10 mg/kg, po; assay type: ADME, organism-based; parameters: dose 10 mg/kg, route oral; settings: in vivo; how it was run: as §2
[14] = Clearance in dog at 5 mg/kg, iv; assay type: ADME, organism-based, Canis lupus familiaris; parameters: dose 5 mg/kg, route intravenous; settings: in vivo; how it was run: as §2
[15] = Half life in dog at 5 mg/kg, iv; assay type: ADME, organism-based, Canis lupus familiaris; parameters: dose 5 mg/kg, route intravenous; settings: in vivo; how it was run: as §2
[16] = AUC in dog at 30 mg/kg, po; assay type: ADME, organism-based, Canis lupus familiaris; parameters: dose 30 mg/kg, route oral; settings: plasma; how it was run: as §2
[17] = Cmax in cynomolgus monkey at 30 mg/kg, po; assay type: ADME, organism-based, Macaca fascicularis; parameters: dose 30 mg/kg, route oral; settings: in vivo; how it was run: as §2
[18] = Oral bioavailability in cynomolgus monkey at 30 mg/kg; assay type: ADME, organism-based, Macaca fascicularis; settings: in vivo; how it was run: as §2
[19] = Clearance in chimpanzee at 1 mg/kg, iv; assay type: ADME, organism-based, Pan troglodytes; parameters: dose 1 mg/kg, route intravenous; settings: in vivo; how it was run: as §2
[20] = Half life in chimpanzee at 1 mg/kg, iv; assay type: ADME, organism-based, Pan troglodytes; parameters: dose 1 mg/kg, route intravenous; settings: in vivo; how it was run: as §2
[21] = Cmax in chimpanzee at 4 mg/kg, po; assay type: ADME, organism-based, Pan troglodytes; parameters: dose 4 mg/kg, route oral; settings: in vivo; how it was run: as §2
[22] = Tmax in chimpanzee at 4 mg/kg, po; assay type: ADME, organism-based, Pan troglodytes; parameters: dose 4 mg/kg, route oral; settings: in vivo; how it was run: as §2
[23] = AUC in chimpanzee at 4 mg/kg, po; assay type: ADME, organism-based, Pan troglodytes; parameters: dose 4 mg/kg, route oral; settings: plasma; how it was run: as §2
[24] = Half life in chimpanzee at 4 mg/kg, po; assay type: ADME, organism-based, Pan troglodytes; parameters: dose 4 mg/kg, route oral; settings: in vivo; how it was run: as §2
[25] = Half life in human administered as qd; assay type: ADME, organism-based; settings: in vivo

T1 sequence (P41597 whole entry): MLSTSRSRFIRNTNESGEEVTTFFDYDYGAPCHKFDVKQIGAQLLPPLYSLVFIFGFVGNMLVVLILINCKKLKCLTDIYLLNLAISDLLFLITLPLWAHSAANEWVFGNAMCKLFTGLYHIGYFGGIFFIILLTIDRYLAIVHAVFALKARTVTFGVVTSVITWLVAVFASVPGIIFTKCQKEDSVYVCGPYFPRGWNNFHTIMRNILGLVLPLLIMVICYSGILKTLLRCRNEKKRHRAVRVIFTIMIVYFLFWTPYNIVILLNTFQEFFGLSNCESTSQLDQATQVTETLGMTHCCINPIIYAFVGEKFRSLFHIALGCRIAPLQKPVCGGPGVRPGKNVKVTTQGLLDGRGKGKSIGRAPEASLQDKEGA

IC50 [1]: 3.7 nM
AUC/dose (Mus musculus): 617 nM·h
IC50 [2]: 2.6 nM
IC50 [3]: 6 nM
inhibition [4]: inactive
inhibition [5]: inactive
inhibition [6]: inactive
inhibition [7]: inactive
fraction unbound at up to 10 µM [8]: 0.58
Stability (Liver): Stable
IC50 (Cytochrome P450 1A2): > 25000 nM
IC50 (Cytochrome P450 2C19): > 25000 nM
IC50 (Cytochrome P450 2D6): > 25000 nM
CL (Rattus norvegicus [9]): 56.7 mL/min/kg
half-life [10]: 2.8 h
Cmax [11]: 573 nM
AUC (Rattus norvegicus [12]): 3.657 µM·h
half-life [13]: 2.9 h
clearance [14]: 9.5 mL/min/kg
half-life [15]: 3.5 h
AUC [16]: 33.3 µM·h
Cmax [17]: 2630 nM
bioavailability [18]: 13%
clearance [19]: 5.83 mL/min/kg
half-life [20]: 3.8 h
Cmax [21]: 1120 nM
Tmax [22]: 2 h
AUC [23]: 4.94 µM·h
half-life [24]: 5.3 h
half-life [25]: 15 h
Compound: COc1ccc([C@]2(O)CC[C@H](N3CC[C@@H](NC(=O)CNC(=O)c4cccc(C(F)(F)F)c4)C3)CC2)cn1.CS(=O)(=O)O
